Results: publication PMC9662946 (Clinical Cancer Research, 2022)
“Also recorded” adds a separate entry of the source.

Experiments:
[1] = tested on: pAKT (S473), pAKT (T308), pGSK3β; assay: PD biomarkers of PI3Kβ inhibition in platelet-rich plasma; type: in vivo, human; conditions: pooled 60-mg and 120-mg BID monotherapy cohorts
advanced solid tumors = assay: Tumor response by RECIST 1.1; type: in vivo, human
Method in brief: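 Imaging at baseline and every 6 weeks (every 12 weeks for mCRPC) until discontinuation or consent withdrawal. Patients with measurable disease were classed as complete response, partial response, stable disease or progressive disease under RECIST 1.1. Results were summarised descriptively, with percent change from baseline in target lesions.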

pAKT (S473) and pPRAS40 = assay: IHC of paired tumor biopsies; type: in vivo, human; conditions: six patients, 120-mg BID monotherapy dose expansion
Method in brief: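 Paired fresh biopsies from patients with PTEN-deficient/mutated mCRPC or TNBC, taken at screening and in week 2 after ≥3 consecutive dosing days (preferably 2–4 h post-dose; days 11 or 12 on 5:2, days 11–14 continuous). IHC for pAKT (S473) and pPRAS40 on three non-consecutive sections. Digital image analysis scored membranous pAKT and cytosolic pPRAS40 intensity as H-scores, with percent change from baseline.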

PI3Kβ = conditions: cited from earlier work
[2] = Plasma pharmacokinetics of AZD8186 and metabolite M1; type: in vivo, human; conditions: for Effect of the combination partner on the PK of AZD8186 (Cmax, AUC): drug–drug interaction analysis versus AZD8186 monotherapy
[3] = tested on: patients with advanced solid tumors; assay: Phase I safety and tolerability: AEs, SAEs, DLTs; type: in vivo, human
[4] = non-prostate cancer, dose finding
[5] = combined with AZD8186, dose expansion
[6] = combined with AZD8186, dose finding

C[C@@H](Nc1cc(F)cc(F)c1)c1cc(C(=O)N(C)C)cc2c(=O)cc(N3CCOCC3)oc12 [AZD8186, (R)-8-(1-(3,5-difluorophenylamino)ethyl)-N,N-dimethyl-2-morpholino-4-oxo-4H-chromene-6-carboxamide]
pAKT (S473), pAKT (T308), and pGSK3β in platelet-rich plasma [1]: Substantial reductions | Duration of RECIST 1.1 partial response (advanced solid tumors; dose finding): 372 days | RECIST 1.1 best objective response stable disease, patients (advanced solid tumors; [4]): 38.9% | RECIST 1.1 disease progression, patients (advanced solid tumors; [4]): 55.6% | RECIST 1.1 confirmed partial response, patients (advanced solid tumors; non-prostate cancer, dose finding (120-mg BID; 2:5)): 5.6% | RECIST 1.1 disease progression, patients (advanced solid tumors; prostate cancer, dose expansion): 25.0% | RECIST 1.1 best objective response stable disease, patients (advanced solid tumors; prostate cancer, dose finding): 37.5% | RECIST 1.1 disease progression, patients (advanced solid tumors; prostate cancer, dose finding): 62.5% | Patients with substantial reduction in pAKT (S473) membrane fraction (pAKT (S473) and pPRAS40): all six patients | Patients with substantial reduction in pPRAS40 (pAKT (S473) and pPRAS40): five of the six patients | IC50 (PI3Kβ): 4 nM | half-life ([2]; human, plasma, oral, terminal elimination half-life, overall range, after a single dose): 1.4 to 13.8 h | Effect on the PK of abiraterone acetate ([2]; in vivo): little effect | Cmax and AUC versus dose ([2]; single- and multiple-dose administration): dose proportional; also recorded: increased with dose | Any AE ([3]; dose expansion): 19 (95.0) n (%) | Any AE causally related to AZD8186 only ([3]; dose expansion): 11 (55.0) n (%) | Any AE leading to discontinuation of AZD8186 ([3]; dose expansion): 1 (5.0) n (%) | Any AE leading to dose modification of AZD8186 ([3]; dose expansion): 0 n (%) | Any SAE (including deaths) ([3]; dose expansion): 4 (20.0) n (%) | Any SAE (including deaths), causally related to AZD8186 only ([3]; dose expansion): 2 (10.0) n (%) | Any SAE causing discontinuation of AZD8186 ([3]; dose expansion): 0 n (%) | Any SAE causing discontinuation of AZD8186, causally related to AZD8186 only ([3]; dose expansion): 0 n (%) | Any grade ≥3 AE ([3]; dose expansion): 8 (40.0) n (%) | Any grade ≥3 AE causally related to AZD8186 only ([3]; dose expansion): 3 (15.0) n (%) | Death ([3]; dose expansion): 0 n (%) | Death causally related to AZD8186 only ([3]; dose expansion): 0 n (%) | Dose interruption of AZD8186, patients ([3]; dose expansion): 35.0% | Dose reduction of AZD8186, patients ([3]; dose expansion): No dose reductions | Anemia, grade ≥3 causally related AE, patients ([3]; dose finding): 4.8% | Any AE ([3]; dose finding): 63 (100.0) n (%) | Any AE causally related to AZD8186 only ([3]; dose finding): 55 (87.3) n (%) | Any AE leading to discontinuation of AZD8186 ([3]; dose finding): 11 (17.5) n (%) | Any AE leading to dose modification of AZD8186 ([3]; dose finding): 10 (15.9) n (%) | Any SAE (including deaths) ([3]; dose finding): 23 (36.5) n (%) | Any SAE (including deaths), causally related to AZD8186 only ([3]; dose finding): 10 (15.9) n (%) | Any SAE causing discontinuation of AZD8186 ([3]; dose finding): 6 (9.5) n (%) | Any SAE causing discontinuation of AZD8186, causally related to AZD8186 only ([3]; dose finding): 5 (7.9) n (%) | Any grade ≥3 AE ([3]; dose finding): 39 (61.9) n (%) | Any grade ≥3 AE causally related to AZD8186 only ([3]; dose finding): 20 (31.7) n (%) | Aspartate aminotransferase increase, grade ≥3 causally related AE, patients ([3]; dose finding): 4.8% | Colitis, grade ≥3 causally related AE, patients ([3]; dose finding): 4.8% | Death ([3]; dose finding): 0 n (%) | Death causally related to AZD8186 only ([3]; dose finding): 0 n (%) | Diarrhea, AE causally related to AZD8186, patients ([3]; dose finding): 41.3% | Fatigue, AE causally related to AZD8186, patients ([3]; dose finding): 22.2% | Hypophosphatemia, grade ≥3 causally related AE, patients ([3]; dose finding): 4.8% | Maculo-papular rash, grade ≥3 causally related AE, patients ([3]; dose finding): 4.8% | Nausea, AE causally related to AZD8186, patients ([3]; dose finding): 27.0% | Vomiting, AE causally related to AZD8186, patients ([3]; dose finding): 23.8% | Dose interruption of AZD8186, patients ([3]; dose finding, whole arm): 49.2% | Dose interruption of AZD8186 related to AEs, patients ([3]; dose finding, whole arm): 38.1% | Dose reduction of AZD8186, patients ([3]; dose finding, whole arm): 17.5% | Tolerability ([3]; monotherapy dose expansion, 60-mg BID (5:2) and 120-mg BID (continuous)): well tolerated | Patients who experienced a DLT ([3]; monotherapy dose finding, 53 evaluable for DLTs): 7.5%

CC(=O)O[C@H]1CC[C@@]2(C)C(=CC[C@@H]3[C@@H]2CC[C@]2(C)C(c4cccnc4)=CC[C@@H]32)C1 [Abiraterone acetate, abiraterone acetate, reference compound]
Effect of the combination partner on the PK of AZD8186 (Cmax, AUC) [2]: little or no effect | Dose interruption of the combination partner, patients [3, 5]: 72.2% | Dose reduction of the combination partner, patients [3, 5]: 33.3% | Dose interruption of the combination partner, patients [3, 6]: 56.3% | Dose reduction of the combination partner, patients [3, 6]: 18.8%

CNC(=O)c1cccc(-c2ccc3c(N4CCOC[C@@H]4C)nc(N4CCOC[C@@H]4C)nc3n2)c1 [Vistusertib, vistusertib, reference compound]
Effect of the combination partner on the PK of AZD8186 (Cmax, AUC) [2]: not affected | Dose interruption of the combination partner, patients [3, 6]: 60.0% | Dose reduction of the combination partner, patients [3, 6]: 23.3%

C[C@]12C=CC(=O)C=C1CC[C@@H]1[C@@H]2C(=O)C[C@@]2(C)[C@H]1CC[C@]2(O)C(=O)CO [prednisone, reference compound]
Dose interruption of the combination partner, patients [3, 5]: 77.8% | Dose reduction of the combination partner, patients [3, 5]: 22.2% | Dose interruption of the combination partner, patients [3, 6]: 56.3% | Dose reduction of the combination partner, patients [3, 6]: 18.8%
